Measurements: ChEMBL document CHEMBL4513216, “Probing the Open Global Health Chemical Diversity Library for Multistage-Active Starting Points for Next-Generation Antimalarials” (ACS Infect Dis, 2020)

Assay: Toxicity liver stage against HepG2, at 10uM
Format: cell-based
Parameters: test concentration 10 uM, cell line HepG2-A16-CD81EGFP
Details: human, HepG2-A16-CD81EGFP cells; read-out: INHIBITION
In short: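 Uninfected HepG2-A16-CD81EGFP cells, 3 × 10^3 per well, 1536-well, plated on prespotted compound at 10 μM final, parasite-free screening media added to match infected plates; puromycin 10 μM positive, DMSO 0.5% negative; run in parallel with 48 h PbLuc assay at 37 °C, 5% CO2; viability by CellTiter-Glo luminescence, normalized to controls.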

Compound | cytotoxicity at 10 µM [%]
CCCN(CCOC)C(=O)c1cc(Cn2c(C)nc3ccccc32)[nH]n1 | 21.8
FC(F)(F)c1ccc(-n2ccnc2-c2cc3n(n2)CCNC3)cn1 | -4.65
O=C(Cn1nc(C(F)(F)F)c(Cl)c1C1CC1)NN1CCOCC1 | 5.01
CSc1ccsc1C(=O)NS(=O)(=O)c1ccc(F)cc1 | -3.91
CC(C)CN1CC2(CCN(C(=O)c3cn4cccnc4n3)CC2)CC1=O | -6.84
c1cnc(N2CCC(OCC3CCCCO3)CC2)nc1 (configuration not stated) | -11.4
Cc1ccc(-c2nnc(CN3CCN(c4ccccn4)CC3)o2)cc1 | -5.34
O=c1[nH]c2ncccc2n1C1CCCCC1 | 3.16
CN1CCN(Cc2cccnc2)C2(CCN(Cc3ccccn3)C2)C1=O (configuration not stated) | -3.66
O=C(NCCN1CCOCC1)c1cc(Cl)c2c(c1)OCCCO2 | -5.29
O=C(c1ccc2[nH]nnc2c1)N1C[C@H](O)[C@]2(CCCO2)C1 | 3.42
COCC1CN(C(=O)COc2ccccc2C)Cc2ncn(C)c21 (configuration not stated) | -2.17
CCCN(C)c1ncc2c(n1)N(C)CCN(CC1CC1)C2=O | -5.69
CCCN(C(=O)CN1CCN(CC(C)O)CC1)C1=CCCCC1 (configuration not stated) | 4.13
Cc1n[nH]c(C)c1CCN(C)C(=O)c1ccc(CN2CCCCC2)cc1 | -9.9
O=C1CCC(=O)N1CCn1nnc(-c2cccc(Cl)c2)n1 | -5.05
CC(C)N1CCCC(N2CCOC3(CCCC3)C2)C1=O (configuration not stated) | -7.33
CN1CCN(CCO)C(=O)C12CCN(Cc1ccsc1)CC2 | 3.66
COC(=O)c1cc(C(=O)N2CCOC(C)(C)C2)n(-c2ccccc2)n1 | -2.81
COc1cccc(C(=O)NCc2ccccc2S(=O)(=O)N(C)CCO)c1 | -4.73
c1ccc(CN2CCC3(CC2)CC(Oc2cccnc2)C3)nc1 | -111
Cc1cccc(-c2nnc(C(C)N3CCn4c(C)nnc4C3)o2)c1 (configuration not stated) | 0.131
CC(C)(C)C1CCC(O)(CNC(=O)CCS(C)(=O)=O)CC1 (configuration not stated) | 6.51

Compound | cytotoxicity at 10 µM [%]
CC(NC(=O)NCCCO)c1ccc(-c2ccncc2)cc1 (configuration not stated) | 6.93
Cc1cc(C(=O)N2CCC(O)(Cn3ccc4ccncc43)CC2)on1 | 7.55
CCOCC(O)CN1CCN(C(=O)c2cccc(CC#N)c2)CC1 (configuration not stated) | -16.4
Cc1cc(C)n(C2CCCN(C(=O)CCCc3ccccn3)C2)n1 (configuration not stated) | -16.3
Cc1cccn2c(=O)cc(CSCC(=O)Nc3nnc(C(C)C)s3)nc12 | 0.879
Cc1nc(Nc2cnccn2)cc(C2CCCN2)n1 (configuration not stated) | -9.46
O=C(CCc1nc2cccnc2[nH]1)Nc1ccc2c(c1)OCC(=O)N2 | 6.78
O=C(CCO)N1CC[C@@H]2CN(C(=O)c3ccco3)CCO[C@@H]2C1 | -72.6
Cc1cc(C(=O)N2CCCN(Cc3nccn3C(C)C)CC2)no1 | -2.72
O=C(CN1CCCCC1=O)N1CCC2(CC1)[C@H](O)C[C@@H]2O | -1.74
CC(C)CNC(=O)[C@H]1CCS(=O)(=O)[C@@H]2CN(Cc3ccc(Cl)cc3)C[C@H]12 | -13.9
COc1ccc(C)cc1CC(=O)NC1(C#N)CCOCC1 | 6.18
CN(C)CC1(O)CCN(C(=O)c2ccc(-n3cnnc3)cc2Cl)C1 (configuration not stated) | -5.06
CN1CCCC1CNC(=O)CCCOCc1ccccc1 (configuration not stated) | -5.59
Cc1c(-c2ccccc2)nc2c(c(C)c(C)n2CCN(C)C)c1N | 24.6
CN(Cc1ccsc1)C(=O)Cn1c(CS(C)(=O)=O)nc2ccccc21 | 6.96
O=C(NCCc1c[nH]c2ccccc12)C1(n2cnnn2)CCCCC1 | -0.321
Cc1nn(Cn2ccc(C(=O)N3CCC(C)CC3)n2)c(C)c1Cl | -2.36
N#CCCN(CC1CCOC1)S(=O)(=O)c1c(F)cccc1Cl (configuration not stated) | -2.58
CC(=O)c1cc(Br)cc(F)c1OCC(=O)NC1CC1 | -6.16
CC(C)c1noc([C@@H]2C[C@H](NS(=O)(=O)Cc3ccccc3)CN2C)n1 | -2.1
CCN(CC)CCCNC(=O)C(C)n1cc(Br)cn1 (configuration not stated) | -3.33
OC(CNc1ncnc2c1CCNCC2)C(F)(F)F (configuration not stated) | -4.92

Compound | cytotoxicity at 10 µM [%]
CCn1cc(C(=O)Nc2cc(C)ccc2C)cn1 | 0.946
CC(=O)N1CCCC(C(=O)NCCc2ccc(F)c(Br)c2)C1 (configuration not stated) | 4.64
CCC(C)CS(=O)(=O)NC(=O)C1CCC1 (configuration not stated) | -7.88
CC(=O)N1CC[C@H]2[C@H](C[C@@H](CN3CCCC3)N2c2nccs2)C1 | 1.84
CCOCC1CN(C(=O)C2=CCCC2)Cc2cnn(C)c21 (configuration not stated) | 1.49
CC(Nc1ccn(Cc2ccccn2)n1)C(=O)NC(C)(C)C (configuration not stated) | -2.08
Cc1ccc(CC(=O)N2CCN(CC(O)c3ccccc3)CC2)cn1 (configuration not stated) | -10.9
CCNC(=O)N[C@H]1C[C@@H](Cc2cc(CN3CCCCC3)on2)C1(C)C | -5.46
COCCN1CCC2(COCCN(C(=O)Cc3cccs3)C2)C1 (configuration not stated) | 4.29
COc1cc(C(=O)N2CCC(c3n[nH]c(C4CC4)n3)CC2)ccc1C | 3.37
Cc1cccc(CN2CC3(CCN(C4CCOC4)CC3)OCC2=O)n1 (configuration not stated) | -2.92
CNC(=O)C1CN(C(=O)c2ccncc2)CCN(S(C)(=O)=O)C1 (configuration not stated) | 6.67
CNC(=O)C1(c2cnccn2)CCCN1C(=O)c1ccccc1 (configuration not stated) | -20.6
O=C(CSC1=NS(=O)(=O)c2cc(F)ccc2N1)Nc1ccc(Cl)c(Cl)c1 | 11.5
CC(C)CNC(=O)CCN1C(=O)CCc2cc(F)ccc21 | 8.17
O=C(c1cc(F)cc2[nH]cnc12)N1CCCC1Cn1cccn1 (configuration not stated) | 7.39
CCNc1cc2c(nn1)CCN(C(=O)Cc1c(C)nn(C)c1C)C2 | -8.25
CN1C(=O)CC(c2ccncc2)C12CCN(c1ncccn1)CC2 (configuration not stated) | -108
COC(=O)c1cccn1C1CCN(Cc2nc3ccccc3o2)CC1 | 1.81
Cc1cnn(CCNCc2nc(COc3ccc(F)cc3)no2)c1 | -5.61
O=C(c1cc2c([nH]c1=O)CCC2)N1CCCC1c1ccccc1 (configuration not stated) | -5.76
O=C(c1csnn1)N1CCc2[nH]nc(COc3cccc(Cl)c3)c2C1 | -60
Cc1nn(C)c(N(C)C)c1CNC(C)c1cccnc1 (configuration not stated) | -2.8

Compound | cytotoxicity at 10 µM [%]
CN(CCc1ccccc1)C(=O)c1cc(CN2CCC(O)CC2)on1 | -2.92
CC(C)n1nc(O)c2c1NC(=O)CSC2c1cnn(C)c1 (configuration not stated) | -5.28
CC(C)c1nc(CN2CCN(C(=O)OC(C)(C)C)C(C)C2)no1 (configuration not stated) | 1.62
CCCS(=O)(=O)N1CCC(n2nc(-c3cc(C)oc3C)ccc2=O)CC1 | 14.6
Fc1cnc(N2CC[C@@H]3CN(Cc4ccncc4)CCO[C@@H]3C2)nc1 | 5.38
COc1cccc(CN2CCC(c3cc(O)nc(C)n3)C2)c1 (configuration not stated) | -0.542
CCOc1ncccc1NC(=O)c1ccc(C(C)=O)s1 | 2.99
COc1ccc(OCCN2CCN(Cc3nccn3C)CC2)cc1 | -6.25
CCn1nc(C)c(S(=O)(=O)Nc2cccc(C(=O)O)c2C)c1C | -0.731
O=C(C1CNCCO1)N1CCCC(c2ccccc2)(c2ccccc2)C1 (configuration not stated) | 12.2
CCc1nc(CCn2ccnc2-c2nccn2C)no1 | -50.2
Cc1cc2nc(C(=O)NCc3cccnc3N(C)C)cc(C)n2n1 | -5.54
CCC(C(=O)NCc1cc(N2CCOCC2)ncn1)n1cccn1 (configuration not stated) | 1.44
CN1CC(=O)N(c2cccc(F)c2)CC12CCN(S(=O)(=O)C1CC1)C2 (configuration not stated) | -71.8
Cc1ccsc1CNc1cc(N2CCCC2CO)ncn1 (configuration not stated) | -2.45
O=C(Nc1ccncc1)C1=NN(c2ccccc2)C(=O)CN1 | 2.76
CC(Cc1ccc(C(F)(F)F)cc1)C(=O)N1CCCS1(=O)=O (configuration not stated) | -1.01
Cc1nc2ccccc2n1CCNCc1cccc(C#N)c1 | -0.591
FC(F)CNc1cnc(C2CCCN2)cn1 (configuration not stated) | 0.865
Cc1ccc(C(=O)NC2CCN(S(C)(=O)=O)CC2)c(=O)[nH]1 | 15.7
Cc1nc(C)n(CC2CCCCN2Cc2nc(-c3ccoc3)no2)n1 (configuration not stated) | 1.98
NC(=O)c1cc2c(nc1-c1ccoc1)CCC2 | 0.562
COc1ccc(-c2cccc(CC3(C(=O)O)CCOCC3)c2)cc1 | -34.3

Compound | cytotoxicity at 10 µM [%]
Cc1cnc(N2CCC3(CCC(C(=O)NC(C)C)OC3)CC2)nc1 (configuration not stated) | 0.903
Cc1csc(N2CCN(C(=O)NCCNc3ncccn3)CC2)n1 | -18.8
CCn1ccnc1CN(C)c1cc(C2CCCNC2)nc(C)n1 (configuration not stated) | -2.48
CCOCC1CN(C(=O)c2ccoc2)Cc2nn(C)cc21 (configuration not stated) | 0.254
CCN1Cc2ccccc2CC2(CCN(CC3CCC3)CC2)C1=O | 4.15
O=C(Nc1ccccc1)C1=NOC2(CCCN(C(=O)C3CCCC3)C2)C1 (configuration not stated) | 4.88
CCOC(=O)C1CCCN(Cc2cc(C#N)n(C)c2C)C1 (configuration not stated) | 0.0308
CCc1ncnc2c1CCN(C(=O)c1ccncc1F)CC2 | -88.5
Cc1ccc2[nH]c3c(c2c1)CN(C(=O)CN(C)CC1OCCO1)CC3 | 6.5
CC(=O)N1CCc2nnc(C3CCCCN3CC3CCCCC3)n2CC1 (configuration not stated) | 10.2
CCC(C)(C)C(=O)NCCCOC1CCOC1 (configuration not stated) | -6.21
CCc1ncnc2c1CCN(Cc1ccc(OC)cc1)CC2 | -0.00161
CC(=O)N(C)C1CCCc2nc(C)sc21 (configuration not stated) | -4.97
Cc1ccc(CN2CCC3(CC2)CC(NC(=O)c2ccccn2)CO3)o1 (configuration not stated) | 3.8
CC(C)(C)CCN1CCCC(Cn2cc(CCO)nn2)C1 (configuration not stated) | -13.9
CC[C@@]1(O)CCN(C(=O)c2ccoc2)C[C@H]1O | 4.63
O=C(Nc1ccc(F)cc1)C1CSCN1 (configuration not stated) | -2.76
Cc1c(C)n(Cc2ccncc2)c2nc3c(c(N)c12)CCCCC3 | 1.26
COc1cc(F)ccc1N(C)Cc1ccncc1 | -3.64
Cn1cc(-c2cnc(-c3ccnn3C)nc2)cc1C(=O)NC1CC1 | 3.77
